Results: ChEMBL document CHEMBL4130532, “Camellianols A-G, Barrigenol-like Triterpenoids with PTP1B Inhibitory Effects from the Endangered Ornamental Plant Camellia crapnelliana” (J Nat Prod, 2017)

Experiments:
[1] = target: T1, Tyrosine-protein phosphatase non-receptor type 1 (Homo sapiens, UniProt P18031); experiment: Inhibition of recombinant human GST-tagged PTP1B catalytic domain expressed in Escherichia coli BL21 using para-nitrophenyl phosphate as substrate
T1 sequence (P18031 whole entry): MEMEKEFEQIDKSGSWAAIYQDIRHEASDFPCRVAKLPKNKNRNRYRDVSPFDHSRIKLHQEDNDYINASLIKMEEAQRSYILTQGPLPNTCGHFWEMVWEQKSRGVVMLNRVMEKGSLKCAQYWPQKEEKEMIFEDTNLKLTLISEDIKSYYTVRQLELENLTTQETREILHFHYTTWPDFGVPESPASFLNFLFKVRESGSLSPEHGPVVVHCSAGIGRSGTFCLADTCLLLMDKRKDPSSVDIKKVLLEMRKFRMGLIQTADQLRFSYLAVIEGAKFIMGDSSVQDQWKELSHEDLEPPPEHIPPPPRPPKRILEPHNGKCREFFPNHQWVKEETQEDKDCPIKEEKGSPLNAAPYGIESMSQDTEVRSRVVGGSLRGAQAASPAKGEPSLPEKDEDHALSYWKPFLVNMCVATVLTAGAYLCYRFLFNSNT

[2] = Cytotoxicity against human L02 cells assessed as cell viability at 10 uM after 24 hrs by MTS assay relative to control; assay type: cell-based; details: read-out: Activity
Summary of the method: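 Human […] L02 cells were seeded and cultured overnight, then exposed to the compound at varying concentrations for 24 h. Medium containing the water-soluble tetrazolium MTS reagent was added, and the cells were incubated at 37 °C for 2 h to read out viability.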

Structure (SMILES) | IC50 [1] | viability at 24 h, 10 µM [2]
C/C=C(/C)C(=O)OC[C@@]12[C@H](O)[C@H](O)[C@]3(C)C(=CC[C@@H]4[C@@]5(C)CC[C@H](O)C(C)(C)[C@@H]5CC[C@]43C)[C@@H]1CC(C)(C)C[C@@H]2O | 11.1 µM | > 90%
C[C@H]1[C@H](C)CC[C@]2(C)CC[C@]3(C)C(=CC[C@@H]4[C@@]5(C)CC[C@H](O)C(C)(C)[C@@H]5CC[C@]43C)[C@H]12 | 19.3 µM | > 90%
CC(=O)O[C@H]1[C@@H](O)[C@@]2(CO)[C@@H](O)CC(C)(C)C[C@H]2C2=CC[C@@H]3[C@@]4(C)CCC(=O)C(C)(C)[C@@H]4CC[C@@]3(C)[C@@]21C | 44.4 µM | > 90%
CC(=O)O[C@@H]1[C@H](O)[C@]2(C)C(=CC[C@@H]3[C@@]4(C)CCC(=O)C(C)(C)[C@@H]4CC[C@]32C)[C@@H]2CC(C)(C)C[C@H](O)[C@]12CO | 20 µM | > 90%
CC1(C)CC[C@]2(C)CC[C@@]3(C)[C@]4(C)CC[C@H]5C(C)(C)[C@@H](O)CC[C@]5(C)[C@H]4[C@H](O)C(=O)[C@]3(O)[C@@H]2C1 | 1.34 µM | > 90%
CC(=O)O[C@@H]1C[C@]2(C)C(=CC[C@@H]3[C@@]4(C)CC[C@H](O)C(C)(C)[C@@H]4CC[C@]32C)[C@@H]2CC(C)(C)C[C@H](O)[C@]12CO | 10.2 µM | > 90%
CC1(C)CC[C@]2(CO)[C@H](O)[C@H](O)[C@]3(C)C(=CC[C@@H]4[C@@]5(C)CC[C@H](O)C(C)(C)[C@@H]5CC[C@]43C)[C@@H]2C1 | 14.4 µM | > 90%
CC1(C)CC[C@]2(C)CC[C@]3(C)C(=CC[C@@H]4[C@@]5(C)CC[C@H](O)C(C)(C)[C@@H]5CC[C@]43C)[C@@H]2C1 [beta-AMYRIN] | > 100 µM | > 90%
CC(=O)O[C@@H]1[C@H](O)[C@]2(C)C(=CC[C@@H]3[C@@]4(C)CC[C@H](O)C(C)(C)[C@@H]4CC[C@]32C)[C@@H]2CC(C)(C)C[C@H](O)[C@]12CO | 47.4 µM | > 90%
CC1(C)CC[C@]2(C(=O)O)CC[C@]3(C)C(=CC[C@@H]4[C@@]5(C)CC[C@H](O)C(C)(C)[C@@H]5CC[C@]43C)[C@@H]2C1 [OLEANOLIC_ACID] |  | > 90%
C=C(C)[C@@H]1CC[C@]2(C)CC[C@]3(C)[C@H](CC[C@@H]4[C@@]5(C)CC[C@H](O)C(C)(C)[C@@H]5CC[C@]43C)[C@@H]12 [LUPEOL] | 3.68 µM | > 90%
CC(C)(O)[C@@H]1CC[C@]2(C)CC[C@]3(C)C(CC[C@@H]4[C@@]5(C)CC[C@H](O)C(C)(C)[C@@H]5CC[C@]43C)[C@H]12 (stereo not given in full) | 12.4 µM | > 90%
C/C=C(/C)C(=O)O[C@H]1CC(C)(C)C[C@H]2C3=CC[C@@H]4[C@@]5(C)CC[C@H](O)C(C)(C)[C@@H]5CC[C@@]4(C)[C@]3(C)[C@@H](OC(C)=O)[C@@H](O)[C@@]12CO | 7.4 µM | > 90%
CC1(C)C[C@H](O)[C@]2(CO)[C@H](O)[C@H](O)[C@]3(C)C(=CC[C@@H]4[C@@]5(C)CC[C@H](O)C(C)(C)[C@@H]5CC[C@]43C)[C@@H]2C1 | 16.8 µM | > 90%
C/C=C(/C)C(=O)O[C@H]1CC(C)(C)C[C@H]2C3=CC[C@@H]4[C@@]5(C)CC[C@H](O)C(C)(C)[C@@H]5CC[C@@]4(C)[C@]3(C)[C@@H](O)[C@@H](O)[C@@]12CO | 2.56 µM | > 90%
C/C=C(/C)C(=O)O[C@H]1CC(C)(C)C[C@H]2C3=CC[C@@H]4[C@@]5(C)CC[C@H](O)C(C)(C)[C@@H]5CC[C@@]4(C)[C@]3(C)[C@@H](O)[C@@H](OC(C)=O)[C@@]12CO | 4.87 µM | > 90%
CC1(C)C[C@H](O)[C@]2(CO)[C@H](O)[C@H](O)[C@]3(C)C(=CC[C@@H]4[C@@]5(C)CCC(=O)C(C)(C)[C@@H]5CC[C@]43C)[C@@H]2C1 | 49.4 µM | > 90%
CC1(C)C[C@H](O)[C@]2(CO)[C@H](O)C[C@]3(C)C(=CC[C@@H]4[C@@]5(C)CC[C@H](O)C(C)(C)[C@@H]5CC[C@]43C)[C@@H]2C1 | 8.93 µM | > 90%
